# PERK inhibitor – human PERK inhibition, primary cell-based screen; inhibition, % at 5.6 µM; 220,000 compounds, 0.17% hits; CHO PERK-DD fusion, SEAP luminescence translation reporter;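 active = inhibition above the mean inhibition of all tested compounds plus 3 SD, set separately per screening campaign, cut at about 2.9% in these data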;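 note: PERK kinase domain activated by AP20187 dimerizer at 100 nM; 0% = DMSO with dimerizer and 100% = rapamycin at 8.4 µM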
# PolyA inh – yeast polyadenylation inhibition; activity score, % at 12 µM; 300,000 compounds, 0.02% hits; AID 1875; S. cerevisiae SKY197-pL101 polyadenylation reporter, beta-gal luminescence; efflux-impaired pdr1/pdr3 knockout yeast; score 100 = 6 SD above DMSO;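 active = lowest replicate activity score at least 50, where 100 means six control SD above control mean; inconclusive = lowest score under 50 but half or more replicates reach 50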;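 note: yeast exposed to compound for 9 h at 30 °C; higher score means more reporter readthrough which indicates perturbed polyadenylation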
# STAT3 act – increases IL-6 driven STAT3 reporter signal. U3A cells, IL-6 STAT3-luciferase reporter, luminescence; 100% = signal with IL-6 EC80 alone. activation (% of control), % at 5.6 µM. 190,000 compounds, 0.91% hits. AID 871;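 active = activation above the screen-wide mean of compound activation plus 3 SD, cut at about 130% in these data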;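 note: 0% = background luminescence of wells with medium and substrate only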
#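 Material: STAT1-lacking human U3A cells, STAT3 luciferase reporter | Benchmarks: IL-6-only wells as 100% reference | Probe or stimulus: IL-6 (33 ng/mL) | Timing: Compound 1 h, then IL-6 6 h at 37 °C | Detection: Luminescence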
# HSF1 inh – HSF1 inhibition; 300,000 compounds, 0.77% hits; activity change, negative = inhibition, % at 7.5 µM (by protocol); NIH3T3-HGL HSE-luciferase, MG132-induced, luminescence 8 h; active compounds read low; AID 2098;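 active = more than half of replicate wells show activity change below -50%, luminescence cut by over half; inconclusive = some wells, but at most half, below -50%; inactive = no replicate well below -50%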;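 note: luciferase reports HSF-1 transcriptional activity via heat shock element; 0% = median of DMSO wells and -100% = zero luminescence signal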
# Hsp70 act – switches on Hsp70 transcription | HeLa Hsp70 promoter luciferase reporter, luminescence; scaled: vehicle 0, proteasome-inhibitor control 100% | AID 1203 | activation, % at 10 µM | 200,000 compounds, 0.04% hits;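 active = activation above the mean across all tested compounds plus 3 SD, cutoff set per campaign, cut at about 5.5% in these data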;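 note: 100% = MG132 at 30 µM as the positive control and 0% = DMSO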
# AHR activator – human AHR activation. AHR-responsive luciferase reporter cells, luminescence. activation, % at 5 µM. 320,000 compounds, 2.5% hits; in the data active = activation above about 47%;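 note: 0% = vehicle wells and 100% = reference agonist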
# Target sequence (P35869 whole entry, looked up): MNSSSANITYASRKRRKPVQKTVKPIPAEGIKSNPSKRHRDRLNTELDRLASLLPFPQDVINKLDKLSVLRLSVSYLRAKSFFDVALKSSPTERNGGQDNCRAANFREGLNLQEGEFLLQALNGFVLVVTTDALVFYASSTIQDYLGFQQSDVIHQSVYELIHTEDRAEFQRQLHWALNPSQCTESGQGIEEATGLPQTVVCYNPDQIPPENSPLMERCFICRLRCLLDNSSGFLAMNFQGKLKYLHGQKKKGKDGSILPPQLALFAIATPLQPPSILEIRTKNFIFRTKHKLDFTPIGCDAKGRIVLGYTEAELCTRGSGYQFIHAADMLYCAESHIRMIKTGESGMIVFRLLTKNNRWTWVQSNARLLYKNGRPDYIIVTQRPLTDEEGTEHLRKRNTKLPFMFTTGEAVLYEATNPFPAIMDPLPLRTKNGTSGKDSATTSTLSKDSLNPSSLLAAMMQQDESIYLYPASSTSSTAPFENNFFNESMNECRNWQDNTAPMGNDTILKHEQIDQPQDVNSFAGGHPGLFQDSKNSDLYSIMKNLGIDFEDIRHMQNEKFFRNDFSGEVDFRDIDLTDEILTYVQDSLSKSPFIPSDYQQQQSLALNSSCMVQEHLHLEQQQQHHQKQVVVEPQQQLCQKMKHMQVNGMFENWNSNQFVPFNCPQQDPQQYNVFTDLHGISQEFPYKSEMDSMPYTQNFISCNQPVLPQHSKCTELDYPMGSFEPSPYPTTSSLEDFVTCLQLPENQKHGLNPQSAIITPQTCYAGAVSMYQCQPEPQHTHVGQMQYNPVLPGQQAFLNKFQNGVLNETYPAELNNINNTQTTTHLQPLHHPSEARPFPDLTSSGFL
# An asterisk follows results filed as active; ? = inconclusive; · = not tested or not shown. The list is not random: actives were taken first. Their share in the collection is about 3.6%.
SMILES,PERK inhibitor,PolyA inh,STAT3 act,HSF1 inh,Hsp70 act,AHR activator
COc1ccccc1OCCNc1cc(N2CCCCC2)ccc1[N+](=O)[O-],0,-9,101,24,0,69*
Cc1ccc(C(=O)Cn2c(C(=O)O)cc3ccccc32)cc1,·,-7,·,-1,·,59*
CC(=O)Nc1c(-c2ccc(F)cc2)nc2ccccn12,0,-6,97,-7,0,-1
O=C(COc1ccc(S(=O)(=O)N2CCOCC2)cc1)NCc1ccccn1,·,-12,·,-8,·,-1
Cn1c(NC(=O)/C=C/c2c(F)cccc2Cl)cc(=O)n(C)c1=O,2,10,88,·,0,19
COc1cccc2c1oc1c(SCc3nc4ccccc4[nH]3)nc(C)nc12,·,·,·,·,·,59*
O=C(Nc1cccc(Cl)c1)N1CCOCC1,·,12,·,-55*,·,3
COc1ccc(/C=C/c2nc(-c3ccccc3O)n(-c3ccccc3)n2)cc1,1,-3,95,12,0,-1
CCn1c(=O)c(C(=O)Nc2ccccn2)c(O)c2ccccc21,1,-5,115,-3,0,13
Fc1ccccc1-c1cc2ncccc2cn1,·,·,·,·,·,67*
Fc1ccc(C2Nc3cccc4cccc(c34)N2)cc1,·,7,·,-9,·,51*
CCNC(=S)/N=C(/Nc1ccc(OC)cc1)Nc1nc(C)cc(C)n1,0,-11,·,2,·,8
N/C(Cc1nc(-c2ccc(Br)cc2)cs1)=N\O,1,-16,105,17,0,54*
O=C(Cc1cccs1)NCc1ccncc1,3.0*,-6,102,0,0,-2
COc1ccc(-c2csc(NC(=O)CSc3n[nH]c(N)n3)n2)cc1,1,-5,95,3,0,49*
Cc1sc(N/N=C/c2cccs2)nc1-c1ccccc1,0,9,128,11,0,78*
O=C(N/N=C/c1ccc(Cl)cc1)c1ccc2c(c1)OCO2,·,11,·,36,·,9
O=C(Nc1ccc(C2SCCS2)cc1)c1ccccc1,1,-19,·,31,·,4
COc1cccc(CN(C)C(=O)C2CCN(S(=O)(=O)c3cccs3)CC2)c1OC,·,·,·,·,·,0
COc1cc(Cl)c(C)cc1NC(=O)CN1C(=O)C2CC=CCC2C1=O (configuration not stated),·,·,·,·,·,6
COc1cc2ncnc(Nc3cccc(Cl)c3)c2cc1OC,1,·,·,·,0,·
COc1ccc(NC(=O)Cc2ccc(C)cc2)c([N+](=O)[O-])c1,0,10,83,5,0,11
COc1cc(OC)cc(-c2nnc(SCC(=O)N3CCOCC3)o2)c1,0,-5,100,3,0,22
O=C(NC(=S)Nc1ccc2oc(=O)ccc2c1)c1ccccc1F,3.7*,-4,·,3,·,-4
O=C1N(CCCN2C(=O)C3(OCCO3)c3ccccc32)c2ccccc2C12OCCO2,-1,-8,90,-7,0,30
SMILES,PERK inhibitor,PolyA inh,STAT3 act,HSF1 inh,Hsp70 act,AHR activator
O=C1Nc2ccccc2/C1=C/C(=O)c1cccs1,0,-37,134*,-65*,0,118*
COc1ccccc1NC(=O)c1ccc2nsnc2c1,·,-4,·,17,·,56*
Cc1ccc(C(=O)N/C(N)=N/c2nc3ccccc3o2)cc1,0,-3,94,10,0,30
CC(=O)Nc1ccc(CN2CCC(CO)(CCOc3ccccc3)CC2)cc1,0,4,103,-56*,0,5
O=C(Nc1nc2ccccc2[nH]1)c1ccccc1OC(F)F,·,1,·,26,·,51*
NC(=S)N/N=C\c1c2ccccc2cc2ccccc12,0,·,90,·,0,7
CN(C)c1ccc(/C=N/NC(=O)c2ccc3c(c2)OCCO3)cc1,·,-16,·,-55*,·,30
CCOc1ccc(N2CC(C(=O)N3CCc4ccccc43)CC2=O)cc1 (configuration not stated),·,-4,·,7,·,15
S=c1[nH]c(-c2ccccc2)cn1-c1ccccc1,·,-8,·,31,·,36
CCOc1ccccc1NC(=O)CN1CCN(Cc2ccccc2)CC1,·,-5,·,-3,·,3
Cc1cc(N)n(-c2nc(-c3cccnc3)nc3ccccc23)n1,0,-1,102,2,0,61*
O=C(CSc1nncs1)NNC(=O)c1ccco1,·,·,·,·,·,-1
Cc1cc2nc(-c3ccc(SCc4ccccn4)nc3)[nH]c2cc1C,0,-11,85,19,0,48*
Cc1ccc(-c2nn(-c3ccccc3)cc2NC(=O)CCl)cc1,0,-12,96,25,0,3
O=[N+]([O-])c1ccc(Cl)c(NC(=S)N2CCCC2)c1,·,-7,·,-6,·,-4
COc1ccc(NS(=O)(=O)c2cc3c4c(c2)CCN4C(=O)CC3)c(OC)c1,·,-5,·,-2,·,·
O=C(Nc1ccc(Br)cc1)c1cc2ccccn2n1,1,-7,·,35,·,57*
CCCC(=O)N1CCN(c2ccc(NC(=O)c3cc4ccccc4o3)cc2Cl)CC1,-1,-7,60,-79*,0,-7
Cc1ccc(NC(=O)c2cc(C)n(-c3ccccc3)c2C)cc1,0,5,24,-82*,-1,-15
N#C/C(=C\c1ccncc1)c1nc2ccccc2o1,1,14,·,5,·,12
Cc1ccnc(Nc2nc(-c3ccc(O)c(O)c3)cs2)c1,·,22,·,2,·,55*
N#CCCN1C(=O)C2(OCCO2)c2ccccc21,·,-25,·,-3,·,0
COc1cc(NS(=O)(=O)c2ccc(C)cc2)c2ncccc2c1,-1,-25,105,-81*,0,9
CCOC(=O)N1CCC(NC(=O)CN2C(=O)CSc3nc(C)cc(C)c32)CC1,-1,14,102,-71*,0,-1
CCS(=O)(=O)N1Cc2ccccc2CC1C(=O)Nc1nc2ccccc2s1 (configuration not stated),-1,1,83,-61*,-1,4
CC(Cc1ccccc1)N1C(=O)c2cccc([N+](=O)[O-])c2C1=O (configuration not stated),·,-10,·,2,·,2

# Source: PubChem BioAssay (several laboratories)
